Bioassay records from PubChem.
EWS-Fli block = inhibitors of EWS/Fli oncoprotein transcriptional activity. 350,000 compounds, 0.67% hits. inhibition, % at 12.6 µM. A673 NR0B1-luciferase reporter, viability-normalised. AID 651661;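 active = mean inhibition of at least 50% after viability correction, with every replicate also passing that limit; inconclusive = mean reaches 50% but only one of two replicates passes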;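 also: firefly luciferase signal divided by Alamar Blue viability fluorescence both relative to DMSO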
TWEAK Fn14 block = inhibitors of TWEAK-Fn14 interaction signaling; 360,000 compounds, 2% hits; TWEAK-stimulated Fn14 reporter cells, luciferase luminescence, 8 h; inhibition, % at 10 µM; in the data active = inhibition above about 50%
XiGFP reactiv = activators of X-chromosome reactivation in mouse fibroblasts | activation, % at 7.58 µM | XiGFP mouse fibroblasts, % GFP-positive cells imaging, 3 d; cells co-treated with 5-aza-dC sensitizer; scaled so ellipticine positive control = 100% | 360,000 compounds, 0.055% hits;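 active = mean normalized replicate activation at least 10% and every replicate at or above 10%; inconclusive = only one of the two criteria met; inactive = mean below 10% and not all replicates reach 10%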
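Material: SV40-immortalized XiGFP fibroblast cells, line 68-5-11 | Buffer or medium: DMEM containing 5-aza-dC | Dosing: One concentration, pinned | Times: 3 d treatment, 15 min room-temperature fixation | Controls: Ellipticine 6 µM positive control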
LGR2 antag = Drosophila LGR2 receptor signaling inhibition; inhibition, % at 9.99 µM; AID 720647; 380,000 compounds, 0.35% hits; HEK293 LGR2, CRE-luciferase, bursicon-stimulated, 4 h;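 active = drop in luminescence signal, shown as inhibition above about 50% in the replicate tests, limit read from the data, passing the limit was not always enough; inconclusive = probably only some replicates passing the limit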;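 also: agonist challenge used bursicon conditioned medium at about half maximal strength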
TROY NFkB inh = TROY signaling inhibition | 360,000 compounds, 0.98% hits | Q293 LMP1-TROYcd NF-kB luciferase reporter, 4 h | inhibition, % at 10 µM;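 active = compounds whose plate-normalised and pattern-corrected inhibition of the luciferase reporter signal at the single screening dose is 50% or more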
FN deposition inh = fibronectin deposition inhibition | AH1F fibroblasts, Alexa488-fibronectin deposition fluorescence, overnight | inhibition, % at 12.6 µM | 350,000 compounds, 0.086% hits | AID 743247;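 active = mean inhibition across replicates of 30% or more, regardless of how many single replicates reach that level; inconclusive = mean under 30% yet at least half of replicates reach 30%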
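material = AH1F fibroblast monolayer depositing Alexa488-labelled fibronectin into matrix | amount = 10000 AH1F cells/well | buffer or medium = DMEM plus 2% serum, read in PBS | incubation = 1 h cell adhesion before compound, then overnight fibronectin incubation | detection = fluorescence at 485 nm excitation, 525 nm emission | evaluation = percent inhibition as loss of matrix-bound fibronectin fluorescence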
Large screens that a line does not name were inactive. In the library only some 2.3% were active in any assay of this set; here they are far more common.

O=S(=O)(c1cccc(NC(=S)N2CCN(c3ccc(F)cc3)CC2)c1)C(F)F	none
COCC(=O)N1C[C@H](C)[C@H](OC)CN(C)C(=O)c2cc(NS(C)(=O)=O)ccc2OC[C@@H]1C	none (no result: TWEAK Fn14 block, TROY NFkB inh)
COc1cc2nc(NC(=O)c3ccccc3)sc(=O)c2cc1OC	TWEAK Fn14 block 72
CCn1c(O)c(N=Nc2ccc3ccccc3n2)c2ccccc21	none
COC(=O)c1ccc(-c2nc3ccccc3[nH]2)cc1	TWEAK Fn14 block 56 (no result: EWS-Fli block)
Cn1cnc([N+](=O)[O-])c1S(=O)(=O)c1cccc(Cl)c1	TROY NFkB inh 64
C[C@@H]1CN([C@H](C)CO)C(=O)c2ccccc2-c2ccccc2CO[C@@H]1CN(C)C(=O)Oc1ccccc1	none (no result: EWS-Fli block, TWEAK Fn14 block, LGR2 antag, TROY NFkB inh)
O=C(N=C1c2ccccc2CN1c1ccc(F)c(F)c1)c1cccnc1	TWEAK Fn14 block 52
COc1cccc(C(=O)CSc2nccn2C)c1	TWEAK Fn14 block 86
Cc1ccc(NC(=O)COc2ccc(N(C)C(=O)C(C)(C)C)cc2)cc1S(=O)(=O)N1CCCCC1	TWEAK Fn14 block 69
CC(C)c1ccc(-c2noc(C3CCCN(C(=O)c4ccc(F)cc4F)C3)n2)cc1 (stereo unspecified)	TWEAK Fn14 block 52 (no result: EWS-Fli block, XiGFP reactiv, LGR2 antag)
NC(=O)c1sc2nc3c(c(-c4ccco4)c2c1N)CCCC3	none
COc1ccc(CN(C)C[C@H]2Oc3ccc(NC(=O)Cc4ccccc4)cc3CC(=O)N([C@H](C)CO)C[C@H]2C)cc1	none (no result: EWS-Fli block, TWEAK Fn14 block, TROY NFkB inh, FN deposition inh)
c1c2c(cc3sc(N4CCOCC4)nc13)OCO2	none (no result: EWS-Fli block, XiGFP reactiv, LGR2 antag, FN deposition inh)
CCN(CC)S(=O)(=O)c1cc(NC(=O)CN2C(=O)NC(C)(c3ccccc3)C2=O)ccc1C (stereo unspecified)	none
COCCn1c(C)c(C)c2c(NCCc3ccccc3)ncnc21	TROY NFkB inh 80
COc1ccc(NC(=O)C2Cc3c(-c4ccccc4Oc4ccccc4)ccnc3O2)cc1OC (stereo unspecified)	TWEAK Fn14 block 63
CCS(=O)(=O)N1CC2(CN(Cc3ccc(OC)cc3)[C@@H](CO)c3c2c2ccc(OC)cc2n3C)C1	none (no result: TWEAK Fn14 block, TROY NFkB inh, FN deposition inh)
CC(C)n1nc(C(=O)Oc2ccc(Cl)cc2)c2ccccc2c1=O	TWEAK Fn14 block 51 (no result: EWS-Fli block)
Cc1ccc(O)c(N=Nc2ccc(S(=O)(=O)N3CCCC3)cc2)c1	XiGFP reactiv 61
COc1cc(C(=O)Oc2cccc(C(=S)N3CCOCC3)c2)cc(OC)c1OC	none (no result: EWS-Fli block, FN deposition inh)
CN(Cc1ccc(Cl)cc1Cl)C(=O)c1cccc(S(=O)(=O)N2CCN(c3ccccc3)CC2)c1	none
Cc1ccc(-c2nnn(CC(=O)N(c3ccc(F)cc3)C(C(=O)NC3CCCC3)c3ccncc3)n2)o1 (stereo unspecified)	none
COc1ccc(-c2csc(N3N=C(C)C(C)C3=O)n2)cc1 (stereo unspecified)	none
C[C@H](CO)N1C[C@H](C)[C@H](CN(C)C(=O)Nc2ccc(F)cc2)Oc2ncc(/C=C/c3ccccc3)cc2C1=O	none (no result: EWS-Fli block, TWEAK Fn14 block, TROY NFkB inh, FN deposition inh)
O=C(NC(Nc1nc2ccc([N+](=O)[O-])cc2s1)(C(F)(F)F)C(F)(F)F)c1ccccc1Cl	TWEAK Fn14 block 90, TROY NFkB inh 66
Cc1ccc(S(=O)(=O)N[C@@H]2CC[C@@H](CCNC(=O)c3ccc4c(c3)OCO4)O[C@H]2CO)cc1	none (no result: TWEAK Fn14 block, TROY NFkB inh, FN deposition inh)
Fc1ccc(CSc2nncn2NCc2ccccc2)cc1	TWEAK Fn14 block 77 (no result: EWS-Fli block, XiGFP reactiv, LGR2 antag)
Cc1cccnc1NC(=O)Nc1cccc2ccccc12	TWEAK Fn14 block 56, TROY NFkB inh 66 (no result: EWS-Fli block, XiGFP reactiv, LGR2 antag, FN deposition inh)
CCc1nnc(NC(=O)c2cc3ccccc3oc2=O)s1	none (no result: EWS-Fli block, XiGFP reactiv, LGR2 antag)
COc1ccc(OCc2cc(C(=O)N(C)C3CCOCC3)no2)c2ccccc12	TWEAK Fn14 block 79 (no result: EWS-Fli block)
O=C(COc1ccc(Br)cc1Cl)NC(=S)Nc1ccccn1	TWEAK Fn14 block 64, TROY NFkB inh 69 (no result: EWS-Fli block, FN deposition inh)
Cc1ccc(-c2nnc(Nc3ccccc3)o2)cc1	EWS-Fli block 63, TWEAK Fn14 block 94, LGR2 antag 90, TROY NFkB inh 66 (no result: XiGFP reactiv, FN deposition inh)
c1ccc2c(c1)CCN(c1nc3cc4c(cc3s1)OCO4)C2	TWEAK Fn14 block 58 (no result: EWS-Fli block, XiGFP reactiv, LGR2 antag, FN deposition inh)
CCC(=O)N1N=C(c2ccc(Cl)cc2)CC1c1ccco1 (stereo unspecified)	none
